Results as given in PubChem BioAssay AID624302 (The Scripps Research Institute Molecular Screening Center, 2012).
Activity calls are given as the source filed them.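 The calls were made as follows: active = relative luminescence ratio of 1.25 or more at any tested dose; inactive = ratio below 1.25 at every dose.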

Target: Nuclear receptor subfamily 0 group B member 1 (Homo sapiens) (UniProt P51843)
Assay: DAX1 (NR0B1) inhibitors, reporter derepression, dose response, cell-based, luminescence, HEK293, powder samples, assay provider (AID 624302)
Details: HEK293 GAL4-DAX1 repression, luciferase reporter luminescence; at 100 µM; stronger effect = higher value
Procedure, shortened: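 test system = HEK293 with GAL4-DAX1 fusion and Gal4-tk-luc reporter | signal = luciferase reporter luminescence | compound dosing = 100 µM, plus three 1:2 steps starting 50 µM | controls = DMSO vehicle wells as reference | read-out basis = luminescence ratio versus DMSO wells, higher with DAX1 derepression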

Nuclear receptor subfamily 0 group B member 1 (Homo sapiens), sequence (P51843 207-470 limits assumed): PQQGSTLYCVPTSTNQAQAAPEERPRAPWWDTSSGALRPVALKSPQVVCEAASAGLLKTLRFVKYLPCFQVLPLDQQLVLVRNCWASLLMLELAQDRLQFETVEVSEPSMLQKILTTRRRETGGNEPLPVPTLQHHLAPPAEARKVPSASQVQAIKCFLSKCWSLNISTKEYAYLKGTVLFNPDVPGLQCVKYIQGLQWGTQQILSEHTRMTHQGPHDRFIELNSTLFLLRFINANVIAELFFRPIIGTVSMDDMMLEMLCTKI

Relative luminescence ratio, inactive:
COc1ccc(OC)c(C(C)NC(=O)c2ccccc2Cl)c1 (centres undefined) 0.39
COc1cccc(C(=O)Nc2ccc3c(c2)OCO3)c1 0.16
COc1ccc(OC)c(C(C)NC(=O)c2ccccc2)c1 (centres undefined) 0.46
COc1ccc(OC)c(C(C)NC(=O)c2ccc3c(c2)OCCO3)c1 (centres undefined) 0.31
CN(C)c1cccc(C(=O)Nc2ccc3c(c2)OCCO3)c1 0.05
COc1ccc(OC)c(C(C)NC(=O)c2ccc(F)cc2)c1 (centres undefined) 0.33
Cc1occc1C(=O)Nc1ccc2c(c1)OCO2 0.21
O=C(Cc1cccs1)Nc1ccc2c(c1)OCO2 0.62
COc1ccc(OC)c(C(C)NC(=O)c2ccc(Cl)cc2)c1 (centres undefined) 0.3
COc1cccc(C(=O)Nc2ccc3c(c2)OCCO3)c1 0.02
COc1cccc(C(=O)NC(C)c2cc(OC)ccc2OC)c1 (centres undefined) 0.3
O=C(Nc1ccc2c(c1)OCCO2)c1ccc2ccccc2c1 0.02
COc1ccc(OC)c(C(C)NC(=O)c2c(F)cccc2Cl)c1 (centres undefined) 0.51
COc1ccc(OC)c(C(C)NC(=O)c2ccccc2C)c1 (centres undefined) 0.42
COc1ccc(OC)c(C(C)NC(=O)c2cccc(F)c2)c1 (centres undefined) 0.63
O=C(Nc1ccc2c(c1)OCO2)c1ccc(C2SCC(=O)N2Cc2ccco2)cc1 (centres undefined) 0.01
COc1ccc(OC)c(C(C)NC(=O)c2cccc3ccccc23)c1 (centres undefined) 0.01
O=C(Nc1ccc2c(c1)OCO2)c1ccc2ccccc2c1 0.02
Cc1cc(C(=O)Nc2ccc3c(c2)OCO3)cs1 0.26
COc1ccc(OC)c(C(C)NC(=O)c2ccccc2F)c1 (centres undefined) 0.39
COc1ccc(OC)c(C(C)NC(=O)c2cccc(C)c2)c1 (centres undefined) 0.23
O=C(Nc1ccc2c(c1)OCO2)c1ccc(C2SCC(=O)N2Cc2ccccc2)cc1 (centres undefined) 0.01
CSc1ccccc1C(=O)Nc1ccc2c(c1)OCO2 0.41
COc1ccc(OC)c(C(C)NC(=O)c2ccc(C)cc2)c1 (centres undefined) 0.38
O=C(Nc1ccc2c(c1)OCO2)c1cccs1 0.38
COc1ccc(OC)c(C(C)NC(=O)c2ccc(C(C)(C)C)cc2)c1 (centres undefined) 0.1
CSc1ccccc1C(=O)Nc1ccc2c(c1)OCCO2 0.51

Relative luminescence ratio, active:
Cn1c(=O)n(C)c2cc(C(=O)Nc3ccc4c(c3)OCCO4)ccc21 2.25
Cn1c(=O)n(C)c2cc(C(=O)Nc3ccc4c(c3)OCO4)ccc21 1.77
